The text below walks through data of ChEMBL document CHEMBL3612031, “Incorporation of a Michael acceptor enhances the antitumor activity of triterpenoic acids” (Eur J Med Chem, 2015).

Structures are written as SMILES. Activity calls are given as the source filed them. The rule behind the calls is not given here.

What all share (format): functional, cell-based
One assay relates to HT-29. Briefly: Cytotoxicity against human HT-29 cells assessed as cell survival after 96 hrs by SRB assay. Particulars: for EC50: HT-29, 96 h. The method, boiled down: (§1)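 Monolayers kept in RPMI 1640 with 10 % heat-inactivated FBS and penicillin/streptomycin, 37 °C, 5 % CO2. Exponentially growing cells seeded day 0 at densities avoiding confluence. After 24 h, serial dilutions 0-100 µM for 96 h, DMSO or DMF ≤0.5 % final. Fixed with 10 % TCA at 4 °C, stained 0.4 % SRB ~20 min, washed with 1 % acetic acid, dye dissolved in 10 mM Tris base, A570 read. Survival taken relative to untreated controls. EC50 fitted by two-parameter Hill equation, mean of three independent experiments each run in triplicate.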

A further assay deals with A549. Briefly: Cytotoxicity against human A549 cells assessed as cell survival after 96 hrs by SRB assay. Particulars: for EC50: A549, 96 h. In a few lines:
as §1
(Sulforhodamine B stains cellular protein and so reports cell mass.)

Assay [1] has as its system MCF7. Kind of assay: Cytotoxicity against human MCF7 cells assessed as cell survival after 96 hrs by SRB assay. The conditions noted are these: for EC50: MCF7, 96 h. The method, boiled down:
as §1

A short description of assay [2]: (§2) Cytotoxicity against human 518A2 cells assessed as cell survival after 96 hrs by SRB assay. The conditions noted are these: 518A2, 96 h. In a few lines: as §1
A further assay has as its system 8505C. Briefly: Cytotoxicity against human 8505C cells assessed as cell survival after 96 hrs by SRB assay. In a few lines:
as §1

The next assay has as its system 518A2. Described as §2. In a few lines:
as §1

Assay [3] concerns MCF7. Kind of assay: Cytotoxicity against human MCF7 cells assessed as inhibition of cell proliferation after 3 days by radioactive thymidine incorporation assay. Particulars: MCF7, 72 h. For orientation: Uptake of a labelled nucleoside into DNA is a usual measure of proliferation.

With `CC1(C)CC[C@]2(C(=O)O)CC[C@]3(C)C(=CC[C@@H]4[C@@]5(C)CC[C@H](O)C(C)(C)[C@@H]5CC[C@]43C)[C@@H]2C1` [OLEANOLIC_ACID], the EC50 (with HT-29; in the assay with A549; in the assay with MCF7 [1]; in assay [2]; with 8505C) was greater than 30 µM throughout.
`COC(=O)[C@]12CC[C@@H](C)[C@H](C)[C@H]1C1=CC(=O)[C@@H]3[C@@]4(C)CC[C@H](O)C(C)(C)[C@@H]4CC[C@@]3(C)[C@]1(C)CC2`: the 50% effective concentration (EC50) (in the assay with HT-29; in the assay on MCF7 [1]; in assay [2]) was greater than 30 µM each time.
Take `COC(=O)[C@]12CC[C@@H](C)[C@H](C)[C@H]1C1=CC[C@@H]3[C@@]4(C)C[C@H](C)C(=O)C(C)(C)[C@@H]4CC[C@@]3(C)[C@]1(C)CC2`: the result in the assay on HT-29, with A549, with MCF7 [1], in the assay with 518A2 and with 8505C was inactive.
As to `COC(=O)[C@@]1(C)CC[C@]2(C)CC[C@]3(C)C(=CC(=O)[C@@H]4[C@@]5(C)CCC(=O)C(C)(C)[C@@H]5CC[C@]43C)[C@@H]2C1`, the concentration giving a half-maximal response (EC50) is 26.7 µM in the assay with HT-29; 26.1 µM with A549; 16.7 µM with MCF7 [1]; greater than 30 µM in assay [2]; 20.5 µM with 8505C.
On to `COC(=O)[C@]12CCC(C)(C)C[C@H]1C1=CC(=O)[C@@H]3[C@@]4(C)CC(Br)(Br)C(=O)C(C)(C)[C@@H]4CC[C@@]3(C)[C@]1(C)CC2`, for which the result with HT-29, with A549, with MCF7 [1], in the assay on 518A2 and in the assay on 8505C was Active.
Regarding `CC1(C)CC[C@]2(C(=O)O)CC[C@]3(C)[C@H](C(=O)C=C4[C@@]5(C)C=C(C#N)C(=O)C(C)(C)[C@@H]5CC[C@]43C)[C@@H]2C1` [BARDOXOLONE], the concentration giving a half-maximal response (EC50) with MCF7 [3] was found to be 0.16 µM.
As for `COC(=O)[C@]12CCC(C)(C)C[C@H]1C1=CC(=O)[C@@H]3[C@@]4(C)CC[C@H](O)C(C)(C)[C@@H]4CC[C@@]3(C)[C@]1(C)CC2`, the concentration for a half-maximal effect (EC50) in the assay on HT-29 was 27.6 µM; in the assay on MCF7 [1] it was 28.7 µM; in assay [2], greater than 30 µM.
On to `C=C1C[C@]2(C)[C@H]3C(=O)C=C4[C@@H]5C[C@@](C)(C(=O)OC)CC[C@]5(C)CC[C@@]4(C)[C@]3(C)CC[C@H]2C(C)(C)C1=O`, for which the EC50 in the assay on HT-29 was greater than 30 µM; with A549, greater than 30 µM; in the assay on MCF7 [1], 0.74 µM; in assay [2], greater than 30 µM; with 8505C, greater than 30 µM.
For the compound `COC(=O)[C@]12CC[C@@H](C)[C@H](C)[C@H]1C1=CC[C@@H]3[C@@]4(C)CC[C@H](O)C(C)(C)[C@@H]4CC[C@@]3(C)[C@]1(C)CC2` [METHYL URSOLATE], the EC50 (in the assay on HT-29; in the assay with MCF7 [1]; in assay [2]) was greater than 30 µM throughout.
For the compound `COC(=O)[C@]12CCC(C)(C)C[C@H]1C1=CC(=O)[C@@H]3[C@@]4(C)CCC(=O)C(C)(C)[C@@H]4CC[C@@]3(C)[C@]1(C)CC2`, the EC50 in the assay on MCF7 [1] is greater than 30 µM.
For `COC(=O)[C@]12CCC(C)(C)C[C@H]1C1=CC[C@@H]3[C@@]4(C)CC[C@H](O)C(C)(C)[C@@H]4CC[C@@]3(C)[C@]1(C)CC2` [METHYL OLEANOLATE], the EC50 (in the assay on HT-29; with MCF7 [1]; in assay [2]) was greater than 30 µM in each case.
In the case of `COC(=O)[C@]12CC[C@@H](C)[C@H](C)[C@H]1C1=CC[C@@H]3[C@@]4(C)CC(Br)(Br)C(=O)C(C)(C)[C@@H]4CC[C@@]3(C)[C@]1(C)CC2`, the result in the assay on HT-29, in the assay with A549, in the assay on MCF7 [1], in the assay on 518A2 and in the assay with 8505C was Active.
Consider `C=C1C[C@]2(C)[C@H]3C(=O)C=C4[C@@H]5CC(C)(C)CC[C@]5(C(=O)OC)CC[C@@]4(C)[C@]3(C)CC[C@H]2C(C)(C)C1=O`, for which the figures for the EC50 (in the assay with A549; in assay [2]; in the assay on 8505C) were 17.9 µM, 16.8 µM and 15.5 µM, respectively.
Regarding `C=C1C[C@]2(C)[C@H]3C(=O)C=C4[C@@H]5[C@@H](C)[C@H](C)CC[C@]5(C(=O)OC)CC[C@@]4(C)[C@]3(C)CC[C@H]2C(C)(C)C1=O`, the EC50 with HT-29 stood at 3.16 µM; in the assay with A549, 1.57 µM; in the assay on MCF7 [1], 4.68 µM; in assay [2], 1.51 µM; with 8505C, 1.62 µM.
On to `COC(=O)[C@]12CC[C@@H](C)[C@H](C)[C@H]1C1=CC(=O)[C@@H]3[C@@]4(C)CC(Br)(Br)C(=O)C(C)(C)[C@@H]4CC[C@@]3(C)[C@]1(C)CC2`, for which the outcome in the assay on HT-29, with A549, with MCF7 [1], in the assay on 518A2 and with 8505C was Active.
Take `CC1(C)[C@@H](O)CC[C@]2(C)[C@H]3C(=O)C=C4[C@@H]5C[C@@](C)(C(=O)O)CC[C@]5(C)CC[C@@]4(C)[C@]3(C)CC[C@@H]12` [ENOXOLONE]: the 50% effective concentration (EC50) in the assay with HT-29 is 80.1 µM; with A549, 82.8 µM; in the assay on MCF7 [1] it was 84.7 µM; in assay [2] it was 83.9 µM; in the assay on 8505C, 86.5 µM.
For the compound `C=C1C[C@]2(C)[C@H]3C(=O)C=C4[C@@H]5C[C@@](C)(C(=O)OC)CC[C@]5(C)CC[C@@]4(C)[C@]3(C)CC[C@H]2C(C)(C)[C@H]1O`, the result in the assay with HT-29, with A549, in the assay on MCF7 [1], in the assay on 518A2 and with 8505C was inactive.
On to `C=C1C[C@]2(C)[C@H]3CC=C4[C@@H]5[C@@H](C)[C@H](C)CC[C@]5(C(=O)OC)CC[C@@]4(C)[C@]3(C)CC[C@H]2C(C)(C)C1=O`, for which the EC50 with HT-29 was determined as 1.35 µM; in the assay on A549 it was 2.93 µM; in the assay with MCF7 [1], 4.43 µM; in assay [2], 2.16 µM; in the assay on 8505C, 6.1 µM.
The corresponding values for `CC(=O)[C@@H]1CC[C@]2(C(=O)O)CC[C@]3(C)[C@H](CC[C@@H]4[C@@]5(C)CC[C@H](O)C(C)(C)[C@@H]5CC[C@]43C)[C@@H]12` [PLATANIC ACID] are 1.69 µM, 1.54 µM, 1.55 µM, 1.5 µM and 1.57 µM.
In the case of `C[C@H]1[C@H](C)CC[C@]2(C(=O)O)CC[C@]3(C)C(=CC[C@@H]4[C@@]5(C)CC[C@H](O)C(C)(C)[C@@H]5CC[C@]43C)[C@H]12` [URSOLIC ACID], the half-maximal effective concentration (EC50) in the assay with HT-29 stood at 10.6 µM; in the assay with A549, 15.5 µM; in the assay on MCF7 [1], 12.7 µM; in assay [2], 14.7 µM; in the assay on 8505C, 13.5 µM.
The corresponding values for `COC(=O)[C@]12CC[C@@H](C)[C@H](C)[C@H]1C1=CC(=O)[C@@H]3[C@@]4(C)CCC(=O)C(C)(C)[C@@H]4CC[C@@]3(C)[C@]1(C)CC2` are 3.71 µM, 3.83 µM, 4.24 µM, 3.71 µM and 4.32 µM.
Turning to `COC(=O)[C@@]1(C)CC[C@]2(C)CC[C@]3(C)C(=CC(=O)[C@@H]4[C@@]5(C)CC[C@H](O)C(C)(C)[C@@H]5CC[C@]43C)[C@@H]2C1`, the EC50 (in the assay with HT-29; with A549; in the assay with MCF7 [1]; in assay [2]; with 8505C) was greater than 30 µM throughout.
For `C=C1C[C@]2(C)[C@H]3CC=C4[C@@H]5CC(C)(C)CC[C@]5(C(=O)OC)CC[C@@]4(C)[C@]3(C)CC[C@H]2C(C)(C)C1=O`, the EC50 (with HT-29; with A549; in the assay with MCF7 [1]; in assay [2]; in the assay on 8505C) was greater than 30 µM throughout.

For orientation: EC50 means the concentration needed to bring the measured effect to its halfway point.
